# Screening results as filed in PubChem.
# HTRA1 inhibitor: HTRA1 serine protease inhibitors, primary screen, biochemical, fluorescence polarization, HTS | recombinant HTRA1, FP-rhodamine activity-based probe | AID 504803, 2011 | inhibition, % at 5.96 µM | Q92743 | hit rate 0.5% among 340,000; in the data active = inhibition above about 36%;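 note: 0% = enzyme with DMSO and 100% = wells lacking enzyme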
# mABHD4 FP: ABHD4 inhibitors, primary screen, biochemical, fluorescence polarization, mouse | (Lyso)-N-acylphosphatidylethanolamine lipase (Mus musculus), Q8VD66 | purified mABHD4, FP-Rh probe fluorescence polarization | inhibition, % at 8.92 µM | hit rate 0.54% among 370,000 | AID 720543, 2013;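 active = inhibition exceeding the mean over every tested compound plus 3 SD, cut at about 30% in these data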;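 note: 0% = plate median of compound wells and 100% = S159A mutant with DMSO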
# Target sequence (Q8VD66 whole entry, looked up): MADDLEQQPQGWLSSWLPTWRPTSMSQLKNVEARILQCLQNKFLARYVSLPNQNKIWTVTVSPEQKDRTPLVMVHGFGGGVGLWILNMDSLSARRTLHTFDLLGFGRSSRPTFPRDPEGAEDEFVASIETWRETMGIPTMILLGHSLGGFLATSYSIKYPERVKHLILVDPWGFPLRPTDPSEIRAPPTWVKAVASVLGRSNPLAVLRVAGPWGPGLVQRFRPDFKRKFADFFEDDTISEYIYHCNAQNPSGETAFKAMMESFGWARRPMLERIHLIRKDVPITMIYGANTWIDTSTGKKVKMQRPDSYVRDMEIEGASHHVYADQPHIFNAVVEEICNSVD
#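 Test system: mouse ABHD4 enzyme, wild type. Reagent: FP-Rh fluorescent activity-based probe, added after compound pre-incubation. Timing: pre-incubation 45 min, probe exposure 60 min, at 25 °C. Technique: FP readout, ex 525 nm / em 598 nm. Benchmarks: high control S159A mutant with DMSO, low control median of compound wells.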
# rCAG RNA binder: binders of r(CAG) RNA repeats, primary screen, biochemical, fluorescence; r(CAG) RNA repeat, TO-PRO-1 dye displacement fluorescence; hit rate 1.3% among 370,000; AID 651821, 2012; inhibition, % at 3 µM;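 active = inhibition above the plate cutoff, the mean of all test compounds on that plate plus 3 SD, cut at about 35% in these data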;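 note: 0% = DMSO alone and 100% = 100 µM mitoxantrone as full dye displacement; higher means more dye released from RNA so lower well fluorescence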
# PRMT1 inh: PRMT1 methyltransferase inhibitors, primary screen, biochemical, fluorescence polarization. inhibition, % at 2.79 µM. hit rate 1.3% among 370,000. AID 652257, 2013. recombinant PRMT1, activity-based probe fluorescence polarization;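 active = inhibition above about 21% made by adding two undisclosed values, limit read from the data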
# Target sequence (Q99873 whole entry, looked up): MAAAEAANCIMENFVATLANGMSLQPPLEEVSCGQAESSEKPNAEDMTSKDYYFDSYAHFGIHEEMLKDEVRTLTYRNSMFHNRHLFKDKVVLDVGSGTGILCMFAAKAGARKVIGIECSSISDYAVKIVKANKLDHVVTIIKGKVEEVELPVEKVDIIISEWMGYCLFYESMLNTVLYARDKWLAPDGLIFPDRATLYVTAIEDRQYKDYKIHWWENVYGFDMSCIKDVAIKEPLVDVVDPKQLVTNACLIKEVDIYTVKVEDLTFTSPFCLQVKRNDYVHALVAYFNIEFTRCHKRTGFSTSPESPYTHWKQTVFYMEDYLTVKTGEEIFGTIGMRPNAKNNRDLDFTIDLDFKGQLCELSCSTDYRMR
# LEDGF integ inh: blockers of LEDGF/p75-dependent integrase strand transfer – biochemical, TR-FRET, high throughput, primary screen; HIV-1 integrase (with human LEDGF/p75); hit rate 0.64% among 370,000; inhibition, % at 3.7 µM; AID 743269, 2014; TR-FRET IN-LEDGF/p75 DNA integration, Eu/Cy5;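 active = inhibition above the screen-wide mean plus 3 SD, cut at about 13% in these data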;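 note: signal is the Cy5 over europium emission ratio at 671 and 618 nm; 0% = plate median of compound wells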
# DAGLB inhibitor: DAGLB lipase inhibitors, primary screen, biochemical, fluorescence, HTS; Diacylglycerol lipase-beta (Homo sapiens), Q8NCG7; HEK293T DAGLB membrane lysate, EnzChek fluorogenic substrate; inhibition, % at 5.17 µM; hit rate 0.059% among 340,000; AID 504411, 2011; in the data active = inhibition above about 34%;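 note: 0% = enzyme with vehicle and 100% = wells lacking enzyme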
# rCAG bind conf: small molecules binding CAG repeat RNA – biochemical, fluorescence, confirmation; hit rate 70% among 4,300; r(CAG) RNA repeat, TO-PRO-1 dye displacement fluorescence; shares compounds with rCAG RNA binder; AID 652065, 2013; inhibition, % at 3 µM;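 active = inhibition above a per-plate cutoff, the mean inhibition of sample wells plus 3 SD, cut at about 35% in these data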;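 note: loss of TO-PRO-1 fluorescence as compound displaces dye from 1x1 AA loop RNA; 0% = DMSO only wells and 100% = 100 µM mitoxantrone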
# DNA CAG counter: displacement of TO-PRO-1 from CAG DNA duplex, counter-screen for rCAG RNA repeat binder project, biochemical, fluorescence, TO-PRO-1 dye, d(CAG) DNA oligo; inhibition, % at 3 µM; d(CAG) DNA oligo TO-PRO-1 dye displacement; hit rate 94% among 4,300; shares compounds with rCAG RNA binder;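 active = inhibition above its plate's cutoff, the mean test-well inhibition plus 3 SD, cut at about 4.8% in these data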;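 note: 0% = DNA dye mix with DMSO and 100% = 100 µM mitoxantrone; hits displace the dye from DNA and so lower well fluorescence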
# dCAG dye DR: inhibitors of DNA CAG/GTC TO-PRO-1 complex, dose response, counter-screen for rCAG RNA repeat binder project, biochemical, fluorescence, TO-PRO-1 dye | shares compounds with rCAG RNA binder | DNA CAG/GTC duplex TO-PRO-1 dye displacement fluorescence | IC50, µM | hit rate 20% among 250 | AID 686960, 2013; in the data active = IC50 below about 10 µM
# * hit, by the source's call; i = inactive; x = no result shown. The list is not random: actives were taken first. Their share in the collection is about 3.2%.
SMILES,HTRA1 inhibitor,mABHD4 FP,rCAG RNA binder,PRMT1 inh,LEDGF integ inh,DAGLB inhibitor,rCAG bind conf,DNA CAG counter,others
O=C(COc1ccc2c(c1)oc(=O)c1ccccc12)NC(Cc1ccc(Cl)cc1)C(=O)O (configuration not stated),-8.9,-9.3,55.9*,1.0,-0.7,2.5,56.2*,18.8*,
O=C(Nc1ccc2ccccc2c1)NC1CCS(=O)(=O)C1 (configuration not stated),1.2,2.2,0.9,0.9,0.9,-1.1,x,x,
CCCCNC(=O)NS(=O)(=O)c1ccc(NC(=O)CSc2ncnc3scc(-c4ccc(C)cc4)c23)cc1,x,-56.7,77.2*,-0.8,3.4,x,70.2*,31.8*,dCAG dye DR=i
O=C1CC(c2ccco2)Sc2ccccc2N1 (configuration not stated),-1.5,-1.9,-1.0,4.7,4.5,-1.9,x,x,
O=C(O)CN1C(=O)/C(=C\c2cc(Br)ccc2OCc2ccccc2F)SC1=S,-80.3,-12.4,64.8*,17.6,-2.6,15.8,87.2*,60.6*,
O=C(Nc1ccc(Br)c2ccccc12)c1ccc2ccccc2c1O,19.4,17.7,77.3*,10.9,-3.5,4.3,78.2*,40.0*,
O=C(CC1C(=O)N(c2ccccc2)C(=O)N1Cc1ccco1)Nc1ccccc1 (configuration not stated),-1.0,-5.2,0.1,5.7,0.9,-1.1,x,x,
COC(=O)c1ccc(CN2CCN(C(C)C)C(CCO)C2)cc1 (configuration not stated),-1.6,-0.7,0.1,-0.7,-1.2,2.3,x,x,
CCCC1=NN2C(=N)/C(=C\c3cc(C)n(Cc4ccccc4)c3C)C(=O)N=C2S1,-59.1,-7.2,16.5,-1.8,-3.8,-1.8,x,x,
CCCCc1c(O)nc(SCC(=O)N2CCCCC2)n(-c2ccccc2C)c1=O,7.3,0.3,0.7,7.5,-2.6,-0.2,x,x,
CCOc1ccccc1Nc1nnc(SCC(=O)Nc2ccc3[nH]c(=O)[nH]c3c2)s1,-6.4,-2.3,11.8,11.6,-4.6,3.6,x,x,
COc1c(Cl)cc(C(=O)NN)cc1Cl,-6.9,-9.2,3.1,0.4,0.9,-10.8,x,x,
CCOC(=O)CNC(=O)N1C[C@H]2CON(C)[C@H]2C[C@H]1c1ccccc1Br,3.5,-6.9,-1.7,-3.4,-1.4,1.7,x,x,
COc1cc(N)c(C(O)c2nccc3cc(OC)c(OC)cc23)cc1OC (configuration not stated),14.9,-5.6,7.7,0.9,0.7,-1.3,x,x,
O=C(c1cccs1)N1CCN(C(=O)C(c2ccccc2)c2ccccc2)CC1,-10.1,-5.2,-5.4,-2.8,0.4,1.4,x,x,
CN1CCN(S(=O)(=O)c2cccc(C(=O)Nc3sc4c(c3-c3nc5ccccc5[nH]3)CCCC4)c2)CC1,-7.6,2.6,37.8*,1.3,0.8,-3.3,29.1,19.5*,
COc1ccc(N2CC(C(=O)Nc3ccc4c(c3)OCO4)CC2=O)cc1 (configuration not stated),4.5,0.8,1.2,0.9,-1.9,3.5,x,x,
CC1(C(=O)NS(=O)(=O)c2ccc3ccccc3c2)CCN1C(=O)Cc1ccc(-c2ccccc2)cc1 (configuration not stated),x,-7.1,81.3*,-7.3,3.9,x,76.6*,36.0*,
Cc1ccc(CNC(=O)c2ccc(S(=O)(=O)N3CCCC3)cc2)cc1,-2.2,-1.6,0.4,2.0,2.6,-2.8,x,x,
O=C(O)COc1ccccc1/C=N/NC(=O)CSc1nc2ccccc2n1Cc1ccccc1,-13.1,-0.1,45.1*,3.3,6.2,6.1,54.6*,16.5*,
O=C(O)c1ccc(Cl)cc1Nc1nc2cc(Cl)ccc2o1,-57.9,-25.9,73.3*,7.1,-4.5,8.1,83.5*,61.9*,
Cc1ccc(S(=O)(=O)Oc2ccccc2N2C(=O)C3C4CCC(C4)C3C2=O)cc1 (configuration not stated),-5.8,-0.5,-0.1,2.9,-4.2,-0.6,x,x,
O=C(Nc1ccccc1Cl)c1cc(S(=O)(=O)N2CCOCC2)cs1,0.0,1.3,-1.1,-1.4,-0.1,1.4,x,x,
CCOc1cc(/C=N/NC(=O)c2nnn(-c3nonc3N)c2C)ccc1OCc1ccc(C)cc1,0.9,5.0,2.4,-1.9,-3.7,-1.4,x,x,
Cc1ccc(NC(=S)N(Cc2cccc(Br)c2)CC2CCC(C(=O)O)CC2)cc1Cl (configuration not stated),-28.4,-48.8,44.1*,3.1,1.2,3.5,60.2*,21.2*,dCAG dye DR=i
SMILES,HTRA1 inhibitor,mABHD4 FP,rCAG RNA binder,PRMT1 inh,LEDGF integ inh,DAGLB inhibitor,rCAG bind conf,DNA CAG counter,others
Cc1ccc(S(=O)(=O)Oc2ccc(/C=C(/NC(=O)c3ccccc3)C(=O)O)cc2)cc1,-5.7,-3.0,39.8*,1.4,3.2,2.9,36.9*,9.3*,
O=C(O)CN1C(=O)/C(=C\c2cc(Br)ccc2OCc2ccc([N+](=O)[O-])cc2)SC1=S,-50.1,17.4,76.6*,24.1*,-0.7,18.8,94.4*,75.2*,
Cn1c(=O)[nH]c(=O)c2c1nc(SCCN1CCCCC1)n2Cc1ccccc1,-0.2,5.9,-5.6,-4.7,1.5,0.1,x,x,
O=C1OC(c2cccs2)=N/C1=C\c1ccc(-c2cccc(Cl)c2)o1,-22.9,7.3,48.6*,3.6,1.8,7.6,40.2*,12.1*,dCAG dye DR=>29.9
CCOC(=O)c1sc(-n2[nH]c(C)cc2=O)nc1C,10.9,15.3,78.4*,0.6,-2.0,6.3,47.4*,13.3*,
FC(F)(F)c1cccc(NC(=S)NNC(=S)NCc2ccccc2)c1,19.1,10.6,78.5*,-1.4,-1.7,17.0,63.3*,32.8*,
O=C(Nc1ccccc1-c1nnc(SCc2ccccc2)o1)c1ccccc1,-8.1,1.4,-1.8,1.1,-1.6,-24.2,x,x,
O=C(COc1cccnc1[N+](=O)[O-])NCc1ccco1,4.2,-0.8,1.6,-1.5,-0.4,-0.4,x,x,
COc1ccc(S(=O)(=O)CC(=O)c2cc3cc(Br)ccc3oc2=O)cc1,-15.6,19.4,50.9*,10.9,1.7,25.8,48.2*,23.1*,
OCC1(CCOc2ccccc2)CCN(Cc2ccc(OC(F)F)cc2)CC1,-6.1,-4.2,-7.6,-5.0,3.4,-6.8,x,x,
